pIC50, pKi: −log10 of the molar value. Activity calls are given as the source filed them. The calls are words filed in the database; no cut-off is given here.
Key:
[1] = GSH reactivity in pH 7.4 phosphate buffer assessed as pseudo first -order rate constant at 0.25 mM in presence of glutathione by HPLC-MS analysis; type: physicochemical; conditions: pH 7.4, 250 µM
[2] = Apparent permeability across apical to basolateral side in human Caco2 cells by LC-MS/MS analysis; type: ADME, cell-based; conditions: Caco-2
[3] = Apparent permeability across basolateral to apical side in human Caco2 cells by LC-MS/MS analysis; type: ADME, cell-based; conditions: Caco-2
[4] = molecular target: T1, Histone-lysine N-methyltransferase SMYD3 (Homo sapiens, UniProt Q9H7B4); experiment: Inhibition of SMYD3 (unknown origin) using MAP3K2 peptide as substrate pretreated for 30 mins followed by substrate addition and measured after 30 mins by MTase Glo reagent based luminescence assay
T1 sequence (Q9H7B4 whole entry): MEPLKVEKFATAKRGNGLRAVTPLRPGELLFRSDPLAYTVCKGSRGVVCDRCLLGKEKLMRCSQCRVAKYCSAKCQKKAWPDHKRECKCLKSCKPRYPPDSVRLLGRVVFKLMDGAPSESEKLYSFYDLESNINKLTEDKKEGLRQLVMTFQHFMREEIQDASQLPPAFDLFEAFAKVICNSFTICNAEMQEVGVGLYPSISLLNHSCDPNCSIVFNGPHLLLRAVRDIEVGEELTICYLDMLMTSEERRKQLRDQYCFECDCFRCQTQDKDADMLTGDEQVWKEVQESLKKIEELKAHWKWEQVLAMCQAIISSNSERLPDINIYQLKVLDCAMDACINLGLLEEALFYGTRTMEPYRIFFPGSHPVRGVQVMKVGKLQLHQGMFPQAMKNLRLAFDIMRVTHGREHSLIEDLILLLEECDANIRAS
Procedure, shortened: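 SMYD3 IC50 values taken as mean of duplicate experiments.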

[5] = Metabolic stability in human liver microsomes assessed as half life preincubated for 5 mins followed by NADPH addition measured upto 60 mins by LC-MS/MS analysis; type: ADME, Microsome
[6] = Apparent intrinsic clearance in human liver microsomes measured upto 60 mins by LC-MS/MS analysis; type: ADME, Microsome; conditions: 1 h
[7] = Metabolic stability in mouse liver microsomes assessed as half life preincubated for 5 mins followed by NADPH addition measured upto 60 mins by LC-MS/MS analysis; type: ADME, Microsome
[8] = Apparent intrinsic clearance in mouse liver microsomes measured upto 60 mins by LC-MS/MS analysis; type: ADME, Microsome; conditions: 1 h
[9] = molecular target: T2, Histone-lysine N-methyltransferase SMYD3 (Homo sapiens) (UniProt Q9H7B4); experiment: Irreversible inhibition of SMYD3 (unknown origin) using MAP3K2 peptide as substrate assessed as Kinact pretreated for 5 mins followed by substrate addition and measured after 60 mins by MTase Glo reagent based luminescence assay
T2 sequence (whole entry): T1 sequence (Q9H7B4 whole entry)

[10] = molecular target: T1, Histone-lysine N-methyltransferase SMYD3; experiment: Irreversible inhibition of SMYD3 (unknown origin) using MAP3K2 peptide as substrate pretreated for 5 mins followed by substrate addition and measured after 60 mins by MTase Glo reagent based luminescence assay
[11] = molecular target: T2, Histone-lysine N-methyltransferase SMYD3 (Homo sapiens); experiment: Irreversible inhibition of SMYD3 (unknown origin) using MAP3K2 peptide as substrate assessed as kinact/Ki ratio pretreated for 5 mins followed by substrate addition and measured after 60 mins by MTase Glo reagent based luminescence assay
[12] = molecular target: T2, Histone-lysine N-methyltransferase SMYD3 (Homo sapiens); experiment: Inhibition of SMYD3 in human HepG2 cells assessed as inhibition of cell proliferation incubated for 3 days by CellTiter-Glo luminescent assay; type: cell-based
[13] = molecular target: T2, Histone-lysine N-methyltransferase SMYD3 (Homo sapiens); experiment: Inhibition of SMYD3 in human HepG2 cells assessed as inhibition of anchorage-independent colony formation in 3D culture cells incubated for 1 to 2 weeks by thiazolyl blue tetrazolium bromide based; type: cell-based
[14] = molecular target: T2, Histone-lysine N-methyltransferase SMYD3 (Homo sapiens); experiment: Inhibition of SMYD3 in human HepG2 cells assessed as decrease in MAP3K2 methylation at 20 uM incubated for 24 hrs by cIEF based immunoassay relative to control; type: cell-based
Procedure, shortened: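 HepG2 cells exposed to 20 μM for 24 h, DMSO control. MAP3K2-me2/me3 quantified by capillary isoelectric focusing in a nanofluidic proteomic immunoassay. Levels expressed relative to DMSO-treated cells.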

HepG2 = experiment: Downregulation of SMYD3 in human HepG2 cells at 5 to 20 uM incubated for 24 hrs by Western blot analysis; type: functional
Procedure, shortened: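 SMYD3 protein in HepG2 cells probed by Western blot after exposure at 5 and 20 μM, with DMSO control for comparison.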

| SMILES | pIC50 [4] | half-life [5] | CLH(app) [6] | half-life [7] | CLH(app) [8] | other results |
| --- | --- | --- | --- | --- | --- | --- |
| C=CC(=O)Nc1cccc(OC)c1 | – | – | – | – | – | K [1]: 3.4 ×10⁻³ /min |
| CCCOC(=O)N1CCN(C(=O)c2ccc3c(Cl)c4c(nc3c2)CC(CN)CC4)CC1 (stereo not drawn) | – | – | – | – | – | Papp A→B [2]: 4.43 ×10⁻⁶ cm/s; Papp B→A [3]: 16.2 ×10⁻⁶ cm/s |
| NCCOC(=O)N1CCN(C(=O)c2ccc3c(Cl)c4c(nc3c2)CCCC4)CC1 | 3.88 | – | – | – | – | – |
| CCCOC(=O)N1CCN(C(=O)c2ccc3c(Cl)cc(-c4ccc(C(=O)NC)cc4)nc3c2)CC1 | – | 17 min | 53 uL/min/mL | 46 min | 20 uL/min/mL | Kinact [9]: 0.127 min⁻¹; pKi [10]: 5.51; Ratio [11]: 692 M⁻¹ s⁻¹; GI50 [12]: > 100 µM |
| CCCOC(=O)N1CCN(C(=O)c2ccc3c(Cl)cc(-c4ccccc4)nc3c2)C[C@H]1C | 6.77 | 21 min | 43 uL/min/mL | 16 min | 58 uL/min/mL | GI50 [12]: 24.4 µM; GI50 [13]: 0.79 µM; inhibition [14]: 55% |
| CCOC(=O)N1CCN(C(=O)c2ccc3c(Cl)c4c(nc3c2)CCCCC4)CC1 | 4.69 | – | – | – | – | – |
| CCOC(=O)N1CCN(C(=O)c2ccc3c(C)c4c(nc3c2)CCCC4)CC1 | < 3.12 | – | – | – | – | – |
| CCCOC(=O)N1CCN(C(=O)c2ccc3c(Cl)c4c(nc3c2)CC(CN)CC4)[C@@H](C)C1 (stereo partly drawn) | 7.17 | – | – | – | – | K [1]: 0.5 ×10⁻³ /min |
| CCOC(=O)N1CCN(C(=O)c2ccc3cc4c(nc3c2)CCCC4)CC1 | < 3.12 | – | – | – | – | – |
| CCCOC(=O)N1CCN(C(=O)c2ccc3c(Cl)c4c(nc3c2)CCCC4)[C@@H](C)C1 | 6.85 | – | – | – | – | – |
| CCOC(=O)N1CCN(C(=O)c2ccc3c(Cl)c4c(nc3c2)CCC4)CC1 | 4.52 | – | – | – | – | – |
| CCCOC(=O)N1CCN(C(=O)c2ccc3ccc(-c4ccccc4)nc3c2)C[C@H]1C | < 3.60 | – | – | – | – | GI50 [12]: 60.8 µM; GI50 [13]: > 10 µM; inhibition [14]: inactive |
| CCCOC(=O)N1CCN(C(=O)c2ccc3c(Cl)c4c(nc3c2)CCCC4)CC1 | 6.43 | – | – | – | – | – |
| CCCOC(=O)N1CCN(C(=O)c2ccc3c(Cl)cc(-c4ccc(OC)cc4)nc3c2)CC1 | – | 28 min | 32 uL/min/mL | 22 min | 43 uL/min/mL | GI50 [12]: > 100 µM |
| CCCOC(=O)N1CCN(C(=O)c2ccc3c(Cl)c4c(nc3c2)CCCC4)C(C)C1 (racemic) | – | – | – | – | – | K [1]: 0.8 ×10⁻³ /min |
| CCCOC(=O)N1CCN(C(=O)c2ccc3c(Cl)cc(-c4ccccc4)nc3c2)CC1 | 6.52 | 33 min | 28 uL/min/mL | 13 min | 70 uL/min/mL | Kinact [9]: 0.193 min⁻¹; pKi [10]: 5.41; Ratio [11]: 833 M⁻¹ s⁻¹; GI50 [12]: > 100 µM |
| CCCOC(=O)N1CCN(C(=O)c2ccc3c(Cl)cc(-c4ccc(C)cc4)nc3c2)CC1 | 6.43 | 36 min | 26 uL/min/mL | 41 min | 22 uL/min/mL | – |
| CCCOC(=O)N1CCN(C(=O)c2ccc3c(Cl)cc(-c4ccc(C5(N)CC5)cc4)nc3c2)C[C@H]1C | 7.93 | 35 min | 20 uL/min/mL | 52 min | 13 uL/min/mL | Kinact [9]: 0.055 min⁻¹; pKi [10]: 6.36; Ratio [11]: 2110 M⁻¹ s⁻¹; GI50 [12]: 17.7 µM; GI50 [13]: 1.04 µM; inhibition [14]: 66%; inhibition (INH) (HepG2): 50% |
| COC(=O)N1CCN(C(=O)c2ccc3c(Cl)c4c(nc3c2)CCCC4)CC1 | 3.91 | – | – | – | – | – |
| CCCOC(=O)N1CCN(C(=O)c2ccc3c(Cl)c4c(nc3c2)CCCC4)[C@H](C)C1 | 6.60 | – | – | – | – | – |
| NCCCC(=O)N1CCN(C(=O)c2ccc3c(Cl)c4c(nc3c2)CCCC4)CC1 | < 3.12 | – | – | – | – | – |
| CCOC(=O)N1CCN(C(=O)c2ccc3c(Cl)c4c(nc3c2)CCCC4)CC1 | 5.32 | 9 min | 107 uL/min/mL | 4 min | 245 uL/min/mL | GI50 [12]: > 100 µM |
| CCCOC(=O)N1CCN(C(=O)c2ccc3c(Cl)ccnc3c2)CC1 | – | 40 min | 23 uL/min/mL | 1 min | 750 uL/min/mL | – |
| CCCCOC(=O)N1CCN(C(=O)c2ccc3c(Cl)c4c(nc3c2)CCCC4)CC1 | 6.44 | – | – | – | – | – |

Source: ChEMBL document CHEMBL4304770, “Discovery of Irreversible Inhibitors Targeting Histone Methyltransferase, SMYD3” (ACS Med Chem Lett, 2019)
